What all share (assay type): functional
Assay [1] deals with Candida albicans. Kind of assay: In vitro minimum fungicidal concentration (MFC) against Candida albicans (MY 1055). In a few lines: (§1)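 Whole-cell broth microdilution assay against reference and clinical Candida isolates; the MFC is the median of at least four duplicate determinations.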
The next assay has as its system Kluyveromyces marxianus. Put plainly: In vitro minimum fungicidal concentration (MFC) against Candida pseudotropicalis (MY 2099). In a few lines:
as §1

Assay [2] relates to Mus musculus. Kind of assay: In vivo minimum dose administered intraperitoneally b.i.d. which decreases Candida albicans (MY 1055) colony forming units by 99.9% in target organ kidney assay. In a few lines:
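Target organ kidney assay in congenitally immunodeficient DBA/2 mice infected with C. albicans MY1055 and dosed ip twice daily. Kidney CFU/g is compared with untreated controls, and ED99.9 is the lowest dose giving a 99.9% reduction.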

Assay [3] relates to Mus musculus. Kind of assay: In vivo dose administered ip bid on days 0-4 which increases the 28-day survival rate of Aspergillus fumigatus by 50%. The settings on record: 672 h. The method in brief: (§2)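 DBA/2 mice with disseminated A. fumigatus (MF5668) infection; compound given ip twice daily on days 0–4. Survival followed for 28 days; ED50 taken as the dose that raises the 28-day survival rate by 50%.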

For the next assay, the system named is Candida tropicalis. Kind of assay: In vitro minimum fungicidal concentration (MFC) against Candida tropicalis (MY 1012). The method in brief: as §1
For assay [4], the system named is Candida albicans. Put plainly: In vitro minimum fungicidal concentration (MFC) against Candida albicans (MY 1208). The conditions noted are these: in the assay text read “MY 1028” for “MY 1208”. In a few lines: as §1
For another assay, the system named is Rattus norvegicus. Kind of assay: In vivo minimum dose administered subcutaneously b.i.d. which decreases the lung cyst count by 90% using PCP model in dexamethasone-immunosuppressed rats. The method in brief:
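Acute Pneumocystis carinii pneumonia model in dexamethasone-immunosuppressed Sprague-Dawley rats dosed sc twice daily for 4 days. Lung cyst counts are compared with untreated controls, and ED90 is the lowest dose giving a 90% reduction.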

Another assay has as its system Candida parapsilosis. Kind of assay: In vitro minimum fungicidal concentration (MFC) against Candida parapsilosis (MY 1010). The conditions noted are these: Lodderomyces parapsilosis. The method in brief:
as §1

Assay [5] has as its system Candida albicans. Put plainly: In vitro concentration causing 50% inhibition of beta-(1,3)-D-glucan synthesis in a Candida albicans (MY 1208) membrane assay.
Assay [6] concerns Mus musculus. Kind of assay: In vivo dose administered intraperitoneally bid on days 0-4 which increases the 28-day survival rate of Aspergillus fumigatus by 50%. The settings on record: ip, 672 h. The method in brief: as §2

Four compounds from ChEMBL document CHEMBL1127474, “Synthesis and antifungal activity of novel cationic pneumocandin B(o) derivatives” (J Med Chem, 1994) can be followed below.

Structures are written as SMILES. Values after ≈ are worked out from the molar mass of the structure shown. *1 amine or outer side, *2 acyl side, *3 side chain or, on linkers, in order; H or OH if unused. Where a SMILES comes first, the peptide text is derived from it. Bridges are numbered along the chain shown (N, C = ends). [ ]: non-standard residue; d: D form. The star is where a group is joined. Orn(4R-OH,5R-OH) = O=C([C@H](C[C@@H](O)[C@@H](O)N[*:3])N[*:1])[*:2]; hTyr(3S-OH,4S-OH) = N[C@H](C(=O)O)[C@H](O)[C@@H](O)c1ccc(O)cc1; Gln(3R-OH) = NC(=O)C[C@@H](O)[C@H](N)C(=O)O; Orn(3R-OH) = NCC[C@@H](O)[C@H](N)C(=O)O; Pro(3S-OH) = O=C(O)[C@H]1NCC[C@@H]1O; Hyp = O=C(O)[C@@H]1C[C@@H](O)CN1; X1 = CCC(C)CC(C)CCCCCCCCC(=O)*

Regarding `CCC(C)CC(C)CCCCCCCCC(=O)N[C@H]1C[C@@H](O)[C@@H](O)NC(=O)[C@@H]2[C@@H](O)CCN2C(=O)[C@H]([C@H](O)CCN)NC(=O)[C@H]([C@H](O)[C@@H](O)c2ccc(O)cc2)NC(=O)[C@@H]2C[C@@H](O)CN2C(=O)[C@H]([C@@H](C)O)NC1=O` (stereo partly drawn) (X1-[Orn(4R-OH,5R-OH)]T[Hyp][hTyr(3S-OH,4S-OH)][Orn(3R-OH)][Pro(3S-OH)]; lactam 1-C), the minimum fungicidal concentration (MFC) in the assay with Candida albicans [1] is less than 0.06 µg/mL; with Kluyveromyces marxianus, 0.125 µg/mL (≈ 0.119 µM); in the assay with Candida tropicalis, less than 0.06 µg/mL; in the assay on Candida albicans [4], less than 0.06 µg/mL; against Candida parapsilosis, 0.125 µg/mL (≈ 0.119 µM). The same compound came in with an ED99.9 in the assay with Mus musculus [2] of 0.375 mg/kg. The compound also came in with a median effective dose (ED50) with Mus musculus [3] greater than 20 mg/kg. The same compound came in with an ED90 with Rattus norvegicus of 0.037 mg/kg. In the assay on Candida albicans [5], this compound gave an IC50 of 10 nM.

For the compound `CCC(C)CC(C)CCCCCCCCC(=O)N[C@H]1C[C@@H](O)[C@@H](O)NC(=O)[C@@H]2[C@@H](O)CCN2C(=O)[C@H]([C@H](O)CC(N)=O)NC(=O)[C@H]([C@H](O)[C@@H](O)c2ccc(O)cc2)NC(=O)[C@@H]2C[C@@H](O)CN2C(=O)[C@H]([C@@H](C)O)NC1=O` (stereo partly drawn) (X1-[Orn(4R-OH,5R-OH)]T[Hyp][hTyr(3S-OH,4S-OH)][Gln(3R-OH)][Pro(3S-OH)]; lactam 1-C), the minimal fungicidal concentration (MFC) against Candida albicans [1] turned out to be 0.5 µg/mL (≈ 0.469 µM); in the assay with Kluyveromyces marxianus, 1 µg/mL (≈ 0.939 µM); in the assay with Candida tropicalis, 0.125 µg/mL (≈ 0.117 µM); in the assay on Candida albicans [4], 0.25 µg/mL (≈ 0.235 µM); against Candida parapsilosis, 2 µg/mL (≈ 1.88 µM). The same compound displayed an ED50 with Mus musculus [6] greater than 20 mg/kg. In the assay with Mus musculus [2], this compound displayed an ED99.9 of 6 mg/kg. For the same compound, in the assay on Rattus norvegicus, the ED90 was determined as 0.15 mg/kg.

Consider `CCC(C)CC(C)CCCCCCCCC(=O)N[C@H]1C[C@@H](O)[C@@H](OCCN)NC(=O)[C@@H]2[C@@H](O)CCN2C(=O)[C@H]([C@H](O)CC(N)=O)NC(=O)[C@H]([C@H](O)[C@@H](O)c2ccc(O)cc2)NC(=O)[C@@H]2C[C@@H](O)CN2C(=O)[C@H]([C@@H](C)O)NC1=O` (stereo not given in full), for which the minimal fungicidal concentration (MFC) was 0.125 µg/mL (≈ 0.113 µM) with Candida albicans [1]; 1 µg/mL (≈ 0.902 µM) with Kluyveromyces marxianus; 0.25 µg/mL (≈ 0.226 µM) with Candida tropicalis; 0.125 µg/mL (≈ 0.113 µM) in the assay on Candida albicans [4]; 1 µg/mL (≈ 0.902 µM) against Candida parapsilosis. Besides, the ED99.9 in the assay with Mus musculus [2] came to 0.78 mg/kg. In the assay with Mus musculus [3], this compound came in with an ED50 of 0.06 mg/kg. Moreover, the ED90 with Rattus norvegicus came out at 0.037 mg/kg. This compound also returned a half-maximal inhibitory concentration (IC50) in the assay on Candida albicans [5] of 11 nM.

Take `CCC(C)CC(C)CCCCCCCCC(=O)N[C@H]1C[C@@H](O)[C@@H](OCCN)NC(=O)[C@@H]2[C@@H](O)CCN2C(=O)[C@H]([C@H](O)CCN)NC(=O)[C@H]([C@H](O)[C@@H](O)c2ccc(O)cc2)NC(=O)[C@@H]2C[C@@H](O)CN2C(=O)[C@H]([C@@H](C)O)NC1=O` (stereo not given in full): the minimum fungicidal concentration (MFC) is 0.125 µg/mL (≈ 0.114 µM) against Candida albicans [1]; less than 0.06 µg/mL against Kluyveromyces marxianus; less than 0.06 µg/mL in the assay on Candida tropicalis; less than 0.06 µg/mL in the assay on Candida albicans [4]; 0.125 µg/mL (≈ 0.114 µM) in the assay on Candida parapsilosis. In the assay with Mus musculus [2], this compound showed an ED99.9 of 0.09 mg/kg. In addition, it took a dose of 0.03 mg/kg to reach the 50% effect level in the assay on Mus musculus [3] (ED50). The ED90 in the assay with Rattus norvegicus came to 0.019 mg/kg. The compound further yielded a half-maximal inhibitory concentration (IC50) in the assay on Candida albicans [5] of 1 nM.

Usually MFC stands for the smallest concentration meeting the test's criterion for killing the fungus. High values mean less potent killing, low ones more potent killing. Broadly, the ED50 is the dose that gives a 50% effect, or the effect in half of the subjects. Low readings indicate an effect at a small dose, high ones a need for a large dose. As a reminder, the IC50 is the concentration that gives 50% inhibition. A higher IC50 goes with weaker potency.
